# TNAP act hiacc: activators of human TNAP at high phosphate acceptor concentration. 200,000 tested, under 10 active. AID 1136. purified TNAP, CDP-star luminescence, 1 M DEA, 30 min; active compounds read high; 0 = EDTA background, 1 = DMSO-only activity. activation factor at 20 µM. P05186;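 active means activation factor at least 2 at 20 µM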
# Target sequence (P05186 whole entry, looked up): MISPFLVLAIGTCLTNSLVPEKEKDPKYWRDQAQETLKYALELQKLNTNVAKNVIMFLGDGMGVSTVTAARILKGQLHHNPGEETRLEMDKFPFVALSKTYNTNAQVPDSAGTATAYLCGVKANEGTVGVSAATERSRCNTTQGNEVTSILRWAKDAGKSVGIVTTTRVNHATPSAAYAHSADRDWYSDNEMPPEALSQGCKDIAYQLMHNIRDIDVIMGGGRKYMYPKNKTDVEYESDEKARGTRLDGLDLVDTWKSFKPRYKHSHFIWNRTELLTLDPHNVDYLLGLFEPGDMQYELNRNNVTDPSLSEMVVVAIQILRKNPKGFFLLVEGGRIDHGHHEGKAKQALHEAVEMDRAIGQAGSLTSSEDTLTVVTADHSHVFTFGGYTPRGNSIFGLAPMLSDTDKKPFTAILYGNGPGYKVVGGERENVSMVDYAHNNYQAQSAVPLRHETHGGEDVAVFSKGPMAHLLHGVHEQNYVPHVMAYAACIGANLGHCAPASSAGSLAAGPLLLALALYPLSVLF
#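 Test system – human TNAP · Doses – 20 µM single point · Incubation – 30 min, room temperature · Signal – luminescent substrate turnover signal · Read-out basis – activation factor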
# TNF necrop inh: blocks TNF-alpha induced death of Jurkat FADD-/- cells. Jurkat FADD-/- TNF necroptosis rescue, ATP luminescence, 24 h; 0 = TNF only, 100 = no-TNF cells. activation (protection from cell death), % at 10 µM. actives 0.068% (n = 220,000);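 active means activation, meaning protection from cell death, of at least 50% relative to plate controls; inactive means activation below 50%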;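 further: necroptosis triggered by 40 ng/mL TNF-alpha added together with compound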
# L929 necroptosis: L929 zVAD cell death inhibition. L929 zVAD necroptosis rescue, ATP luminescence, 24 h; with zVAD 60 µM. viability rescue, % at 10 µM. actives 0.38% (n = 220,000). AID 1377;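 active means activation, scaled between plate controls, above about 75%, limit read from the data; inactive means activation under that limit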
# TNAP inh hi DEA: inhibitors of human TNAP at high phosphate acceptor concentration | actives 0.03% (n = 200,000) | purified TNAP, CDP-star luminescence, 1 M DEA | inhibition, % at 20 µM | AID 1135;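 active means over 50% inhibition of tissue-nonspecific alkaline phosphatase at 20 µM in the single-dose screen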
# TNAP inh noacc: TNAP (human) inhibition, acceptor-free conditions | P05186 | purified TNAP, CDP-star luminescence, 30 min | inhibition, % at 20 µM | actives 0.26% (n = 200,000) | AID 1012;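 active means tissue-nonspecific alkaline phosphatase inhibition above about 50% at 20 µM in the single-dose screen, limit read from the data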
# sdo1 growth: compounds rescuing growth of sdo1-depleted yeast, bone marrow failure model. S. cerevisiae sdo1-depleted JHY4D growth rescue, OD600 30 h; active compounds read high; pdr5 snq2 efflux-pump mutant strain. z-score at 10 µM. actives 0.21% (n = 140,000). AID 817;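 active means z-score above 3 at both the 24 hr and the 30 hr optical density reads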
# zVAD death conf: confirmed blocker of zVAD induced death in L929 cells. shares compounds with L929 necroptosis. L929 zVAD-induced necroptosis rescue, ATP luminescence, 24 h. activation (protection from necroptosis), % at 10 µM. actives 16% (n = 760). AID 463117;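 active means mean protection from necroptosis of at least 50% over duplicate tests; inactive means mean protection below 50%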
# Hits are given with their value; 0 = inactive; - = no result shown. Shown are actives, neighbours in structure and some others; about 0.81% of the full set was active somewhere.
SMILES,TNAP act hiacc,TNF necrop inh,L929 necroptosis,TNAP inh hi DEA,TNAP inh noacc,sdo1 growth,zVAD death conf
CCn1nnnc1-c1ccc(OC)c(S(=O)(=O)NCCc2ccccc2)c1,0,0,0,0,0,0,-
C=C(C)C1CC=C(C)/C(=N/NC(=O)COc2cccc3ccccc23)C1 (stereo unspecified),0,0,0,0,0,0,-
CCCCCCCn1c(C)nnc1-c1cnn(C)c1N,0,0,0,0,0,-,-
COc1ccc(N2CCN(C(=O)Cn3cnc4c3c(=O)n(C)c(=O)n4C)CC2)cc1,0,0,0,0,0,-,-
COc1cccc(C2=NOC(C(=O)N3CCOCC3)C2)c1 (stereo unspecified),0,0,0,0,0,0,-
COc1ccccc1/C=N/N(C(C)=O)c1nc(-c2ccc(F)cc2)cs1,0,0,0,0,0,0,-
CCCC(=O)Nc1nc2ccc(S(N)(=O)=O)cc2s1,0,0,80,0,0,0,0
Cc1cc(N2C(=O)C3CCC(c4ccccc4)CC3C2=O)no1 (stereo unspecified),0,0,0,0,0,-,-
N#Cc1ccsc1NC(=O)CSc1nnnn1-c1ccc(O)cc1,0,0,76,0,0,-,0
COc1ccc(C(=O)C[n+]2ccc(N(C)C)cc2)cc1,-,0,0,-,-,-,-
COCC(C)n1c(C)cc(C(=O)CSc2nnnn2-c2ccc(O)cc2)c1C (stereo unspecified),0,0,76,0,0,-,0
COc1ccc(NC(=O)COC(=O)c2ccc(Cl)c(S(N)(=O)=O)c2)c([N+](=O)[O-])c1,-,0,0,-,-,-,-
O=S(=O)(CC(CN1CCCC1)N1CCCC1)c1ccc2ccccc2c1 (stereo unspecified),0,0,82,0,0,0,0
CC(C(=O)Nc1nncs1)N1C(=O)C2C3C=CC(C3)C2C1=O (stereo unspecified),0,0,78,0,0,-,0
Cc1cc(C(=O)N/N=C/C=C/c2cccc([N+](=O)[O-])c2)n[nH]1,0,0,87,0,0,-,0
COc1ccc(OCCC(=O)NCc2ccccc2)cc1,0,0,0,0,0,0,-
Cc1cc(C(=O)N/N=C/c2cccs2)n[nH]1,0,0,82,0,0,-,0
C=CCOc1ccc(/C=N/Nc2ccccn2)cc1OC,0,0,85,0,0,-,0
CC(C)CC(=O)Nc1nc2ccc(S(C)(=O)=O)cc2s1,0,0,81,0,0,-,0
O=C(Nc1ccccc1)n1ccc(-c2ccc(-n3ccnc3)cc2)n1,0,0,76,0,0,-,0
O=C(NCc1ccco1)c1ccc(N2CCCCC2)c([N+](=O)[O-])c1,0,0,0,0,0,0,-
COc1ccc(C(=O)NNC(=O)Nc2ccc(Cl)cc2)cc1,0,0,81,0,0,-,0
COc1ccc(NC(=O)Nc2ccc(Br)cn2)cc1OC,0,0,77,0,0,0,0
COc1ccc(O)c(/C=N/n2c(-c3ccco3)csc2=Nc2cccnc2)c1,0,0,0,0,0,0,-
CN1CCN(c2ccc(-c3ccnn3C(=O)Nc3cccc(C(F)(F)F)c3)cc2)CC1,0,0,84,0,0,-,51
SMILES,TNAP act hiacc,TNF necrop inh,L929 necroptosis,TNAP inh hi DEA,TNAP inh noacc,sdo1 growth,zVAD death conf
Cc1ccc(-c2nc(Nc3ccccc3)n[nH]2)cc1,0,0,77,0,50,0,77
Nc1c2c(=O)oc(-c3ccccc3)cc2nn1-c1ccccc1,0,0,90,0,0,0,0
Cc1ccc2nc(SCC(=O)c3c(C)[nH]c4ccccc34)[nH]c2c1,0,0,0,0,0,0,-
CC(C(=O)Nc1ccccc1)N(c1cccc(Cl)c1)S(C)(=O)=O (stereo unspecified),0,0,0,0,0,-,-
COc1cccc(C(=O)OCC(=O)NCCc2ccccc2)c1OC,0,0,0,0,0,-,-
O=c1cc(-c2ccc(O)c(O)c2)oc2cc(O)cc(O)c12,-,0,85,-,-,-,0
CCCCNc1ccc2nsnc2c1[N+](=O)[O-],0,0,0,0,0,0,-
CCOC(=O)CNC(=O)C1COc2ccccc2O1 (stereo unspecified),-,0,0,-,-,-,-
FC(F)(F)c1cnc2c(c1)Nc1ccccc1S2,0,0,98,0,0,0,58
O=C(OCn1ncc(Cl)c(Cl)c1=O)c1cccc(C(F)(F)F)c1,0,0,99,0,0,0,0
COc1ccc2nc(NC(=O)CCN3C(=O)c4ccccc4C3=O)sc2c1,0,0,0,0,0,0,-
O=S(=O)(c1ccc(-c2csc(-c3cccnc3)n2)cc1)N1CCOCC1,0,0,85,0,0,-,0
COc1ccc2nc(NC(=O)CN3CCN(C)CC3)sc2c1,0,0,92,0,0,0,0
O=C(COc1ccccc1F)Nc1nnc(-c2ccncc2)s1,0,0,0,0,0,0,-
COc1cc(NC(=O)Cn2nnc(-c3ccncc3)n2)cc(OC)c1,0,0,77,0,0,0,0
O=C1CC(C(=O)O)S/C(=N\N=C\c2ccc(Br)cc2)N1 (stereo unspecified),-,0,0,-,-,-,-
COC(=O)c1ccc(-c2ccc(/C=N/N3C(=O)C4C5C=CC(CC5)C4C3=O)o2)cc1 (stereo unspecified),0,0,83,0,0,-,0
CCC(=O)Nc1nc2ccc(S(C)(=O)=O)cc2s1,0,0,0,0,0,0,-
CCC1(c2ccccc2)C(=O)NCNC1=O,0,0,75,0,0,0,0
COc1ccc(/C=C(\C#N)C(=O)NCCc2ccccc2)cc1OCc1ccccc1,0,0,0,0,0,0,-
Oc1ccccc1N=Cc1c(O)ccc2ccccc12,-,0,84,-,-,-,0
CCCCN(CC)CCCNC(=O)c1cc2c(=O)n(C)c3ccccc3c2n1C,0,0,80,0,0,0,0
Cc1ccc(N=c2oc3cc(O)ccc3cc2C(N)=O)cc1,0,0,79,0,0,0,0
Cn1cc(C(=O)N/N=C/c2cccs2)c2ccccc21,0,0,81,0,0,0,0
Cc1ccccc1NC(=O)C(=Cc1ccc(C(=O)O)cc1)C(=O)Nc1ccccc1C,0,0,79,0,0,-,0
O=C(CCCCl)NC(=S)Nc1ccc(N2CCOCC2)cc1,-,0,0,-,-,-,-
Cc1cc(C(=O)N/N=C/c2ccc(-c3cccc(Cl)c3)o2)n[nH]1,-,0,75,-,-,-,0
CCNC(=O)c1c(O)c2ccccc2[nH]c1=O,0,55,76,0,0,0,0
Fc1ccc(NC(=S)N2N=CCC2c2ccccc2)cc1 (stereo unspecified),0,94,82,0,0,0,0
N#Cc1cc2c([nH]c1=S)CCCCCC2,0,0,0,0,0,0,-

# High-throughput results deposited in PubChem BioAssay by several laboratories.
